According to paper PMC11403393 (RSC Advances, 2024):

Target: α-glucosidase (Saccharomyces cerevisiae, UniProt P53341)
Experiment: Kinetic study of α-glucosidase inhibition
Format: biochemical
Procedure, shortened: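 Yeast α-glucosidase (0.02 U per well) in 50 mM sodium phosphate, pH 7.0, preincubated with test compound (1.50, 4.00, 8.00 μM, or none) at 37 °C for 15 min. p-Nitrophenyl α-D-glucopyranoside added at 0.1, 0.2, 0.4 or 0.8 mM. A400 followed continuously for 30 min, in triplicate. Analysed by Lineweaver–Burk plot, replot of its slopes against inhibitor concentration, and Dixon plot.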

α-glucosidase, sequence (P53341 whole entry): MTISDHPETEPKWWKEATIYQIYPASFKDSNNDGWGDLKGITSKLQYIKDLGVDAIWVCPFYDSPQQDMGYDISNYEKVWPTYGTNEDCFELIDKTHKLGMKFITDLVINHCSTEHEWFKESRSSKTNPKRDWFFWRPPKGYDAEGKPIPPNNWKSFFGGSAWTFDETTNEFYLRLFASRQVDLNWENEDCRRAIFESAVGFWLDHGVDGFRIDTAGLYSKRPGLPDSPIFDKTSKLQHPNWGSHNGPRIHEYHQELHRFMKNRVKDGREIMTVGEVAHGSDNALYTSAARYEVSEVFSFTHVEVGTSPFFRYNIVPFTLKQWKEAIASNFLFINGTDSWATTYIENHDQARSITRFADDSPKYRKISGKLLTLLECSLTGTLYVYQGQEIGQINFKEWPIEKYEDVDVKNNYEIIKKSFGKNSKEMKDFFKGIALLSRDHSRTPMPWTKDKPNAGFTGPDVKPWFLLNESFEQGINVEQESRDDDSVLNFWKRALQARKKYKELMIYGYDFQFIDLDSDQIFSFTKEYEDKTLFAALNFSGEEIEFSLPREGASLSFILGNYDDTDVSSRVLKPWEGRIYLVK

Structure (SMILES): O=C(Nc1cccc(Cl)c1)Nc1ccccc1N=Cc1cc(Cl)ccc1O [Compound 5h, 1-(2-{[(5-Chloro-2-hydroxybenzylidene)amino]}phenyl)-3-(3-chlorophenyl)urea]
- Effect on Km of the enzyme: increases Km
- Effect on Vmax of the enzyme: remains constant
- Mode (type) of inhibition: competitive mode of inhibition
